This is an account of results in PubChem BioAssay.

Molecules are shown by their SMILES. The source made the active and inactive calls.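 Rule for the calls, unless noted: active = a full or partial loss of lipid-probe fluorescence in the fish gall bladder, intestine or both, judged by eye; inactive = no fluorescence loss, or compound toxic to the fish.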

A short description of assay [1]: inhibitors of TNFa-induced NFkB p65 translocation, primary screen, imaging, HUVEC, MLSMR starter and 10KST1 sets (AID 438;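 active = inhibition above 20% together with a positive visual image hit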;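 note: compound added about 3h40 before a 20 min TNFalpha stimulation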;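 for inhibition: signal is the nuclear over cytoplasmic p65 intensity ratio per well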). Particulars: HUVEC TNFa-induced p65 nuclear translocation; cell count: measured here: nuclei count (cytotoxicity indicator), at 2.08 µM; inhibition: at 2 µM, stronger effect = higher value, 0% TNFa-plus-vehicle, 100% no-TNFa wells.
The nature of assay [2]: inhibitors of E-selectin induction by TNFa, primary screen, imaging, HUVEC, immunofluorescence, MLSMR starter and 10KST1 sets (AID 487;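 active = visually confirmed hit in the image check and inhibition above 20%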;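 for inhibition: signal is fraction of cell area covered by stained E-selectin grains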;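 for nuclei count: 100% = median nuclei count of all wells on the same plate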). Particulars: HUVEC TNFalpha-induced E-selectin immunofluorescence imaging, at 2 µM; inhibition: stronger effect = higher value; nuclei count: measured here: cell number, toxicity.
The nature of assay [3]: DUSP6 inhibitors restoring Erk phosphorylation by chemical complementation, primary imaging in DUSP6-transfected HeLa (AID 609;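 active = compounds giving at least 50% inhibition in the cell-based MKP-3 phosphatase rescue imaging test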;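 for inhibition: phospho-Erk level distribution per well compared with pooled transfected vehicle control wells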). Particulars: HeLa MKP-3 transfected, phospho-Erk imaging KS statistic, at 10 µM, cells stimulated with TPA for 15 min.
Assay [4] has as its target Dual specificity protein phosphatase 6 (Homo sapiens) (UniProt Q16828). Described as above. Particulars: HeLa MKP-3 transfected, phospho-Erk imaging KS statistic; at 10 µM; stronger effect = higher value; cells stimulated with TPA for 15 min.
In assay [5] the target is Voltage-gated potassium channel subunit beta-2 (Rattus norvegicus) (UniProt P62483). The assay is described as follows: KvBeta enzyme negative modulators, primary screen, biochemical, NADPH fluorescence (AID 622;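 active = fluorescence slope higher than the sample average by over 3 SD, cut at about -0.22 in these data, passing the limit was not always enough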;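 note: slope of raw intensity against log time taken from 70 to 1610 s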). Particulars: recombinant KvBeta, 4-cyanobenzaldehyde reduction, at 10 µM, stronger effect = higher value.
Voltage-gated potassium channel subunit beta-2 (Rattus norvegicus), sequence (P62483 whole entry, looked up): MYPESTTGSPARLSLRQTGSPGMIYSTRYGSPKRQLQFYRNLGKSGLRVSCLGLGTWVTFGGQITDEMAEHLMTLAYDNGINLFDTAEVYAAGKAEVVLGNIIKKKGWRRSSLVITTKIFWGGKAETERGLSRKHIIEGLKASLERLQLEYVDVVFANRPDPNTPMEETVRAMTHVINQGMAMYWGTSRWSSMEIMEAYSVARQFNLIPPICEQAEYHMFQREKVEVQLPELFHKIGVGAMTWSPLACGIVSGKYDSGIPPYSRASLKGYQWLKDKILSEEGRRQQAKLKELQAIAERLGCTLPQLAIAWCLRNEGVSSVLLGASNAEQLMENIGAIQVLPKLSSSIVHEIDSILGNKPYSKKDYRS
For assay [6] the target is unchanged. The assay is described as follows: KvBeta positive modulators, primary screen, biochemical, NADPH fluorescence (AID 623;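 active = NADPH fluorescence slope more negative than the mean of all samples by about 3 SD, 99.7% confidence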;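 note: fluorescence intensity change per second fitted from 20 to 320 s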). Particulars: Recombinant KvBeta, NADPH fluorescence decrease slope, 10 min; at 10 µM; stronger effect = lower value.
The target in assay [7] is Alpha-2C adrenergic receptor (Homo sapiens) (UniProt P18825). Kind of assay: modulators of alpha2C/GIRK thallium flux, primary screen, cell-based, HEK293 alpha2C/GIRK1/2 (AID 624;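 active = fluorescence slope after compound addition differing from the mean of all screened samples at 99.7% confidence, in either direction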;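 note: slope of fluorescence ratio to pre-addition baseline per second over 15 to 24 s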). Particulars: thallium flux BTC fluorescence, at 10 µM, actives lie on both sides.
Alpha-2C adrenergic receptor (Homo sapiens), sequence (P18825 whole entry, looked up): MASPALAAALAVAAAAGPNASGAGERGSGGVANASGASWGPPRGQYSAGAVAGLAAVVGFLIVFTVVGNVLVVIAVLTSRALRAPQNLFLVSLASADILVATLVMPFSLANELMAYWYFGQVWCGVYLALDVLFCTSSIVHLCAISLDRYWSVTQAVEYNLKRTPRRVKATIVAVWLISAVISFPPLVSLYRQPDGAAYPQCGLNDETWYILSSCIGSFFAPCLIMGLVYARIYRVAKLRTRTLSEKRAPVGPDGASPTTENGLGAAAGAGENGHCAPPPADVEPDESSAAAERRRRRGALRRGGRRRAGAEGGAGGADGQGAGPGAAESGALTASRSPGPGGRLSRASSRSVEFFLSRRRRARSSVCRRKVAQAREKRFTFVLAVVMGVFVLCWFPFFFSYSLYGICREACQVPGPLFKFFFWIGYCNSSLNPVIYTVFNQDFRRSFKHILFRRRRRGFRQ
A short description of assay [8]: inhibitors of larval lipid processing in zebrafish, primary screen, whole organism, PED6 fluorescence, gall bladder and intestine (AID 686).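 Note: larvae 5 to 7 days old with five fish per well; signal comes from phospholipase A2 cleavage of quenched PED6 carried via bile; overnight exposure to compound and PED6 before scoring.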 Particulars: Zebrafish larvae PED6 lipid processing, fluorescence scoring; screened at 20 µM (by protocol). An outline of the steps:
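System: live zebrafish larvae aged 5-7 days, whole organism; measure: graded gall bladder and intestinal fluorescence inhibition per well; incubation: overnight exposure; reagent: ingested quenched lipid PED6 at 100 nM; signal: By-eye fluorescence microscopy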

Assay [9] is described as follows: inhibitors of Chlamydomonas gravitaxis, primary screen, whole organism, Chlamydomonas reinhardtii, WT vs cilia-less mutant, absorbance, 96-well (AID 463189;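 active = inhibition at or above 50% relative to wild type and mutant plate controls; inactive = inhibition below 50%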;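 note: 0% = wild type cc124 cells in DMSO and 100% = ciliumless bld1 mutant cells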). Particulars: OD600 absorbance, 2 days, at 10 µM, stronger effect = higher value.
[10] abbreviates: measured here: cell density z-score.
[11] abbreviates: measured here: nuclear c-Myc green intensity z-score.
Where [12] appears, read: measured here: nuclear pErk red intensity z-score, stronger effect = higher value.

Dual specificity protein phosphatase 6 (Homo sapiens), sequence (Q16828 whole entry, looked up): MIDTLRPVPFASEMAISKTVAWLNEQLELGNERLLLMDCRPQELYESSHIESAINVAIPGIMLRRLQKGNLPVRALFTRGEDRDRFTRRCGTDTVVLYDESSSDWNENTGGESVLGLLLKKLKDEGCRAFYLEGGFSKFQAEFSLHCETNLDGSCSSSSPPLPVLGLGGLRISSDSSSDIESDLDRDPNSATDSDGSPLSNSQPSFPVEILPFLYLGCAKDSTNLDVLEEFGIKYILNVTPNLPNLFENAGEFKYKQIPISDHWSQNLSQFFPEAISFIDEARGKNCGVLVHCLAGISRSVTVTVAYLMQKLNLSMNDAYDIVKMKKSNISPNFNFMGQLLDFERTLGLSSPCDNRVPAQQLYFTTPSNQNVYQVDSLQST

As usually defined, the inhibition is the relative decrease from the control value, in per cent. `CN1CCN(c2nc(C(N)=O)cc(-c3ccccc3)n2)CC1`: the cell count in assay [1] was 400. The inhibition is -6.4% (inactive) in assay [1], 14% (inactive) in [2], 7.83% (inactive) in assay [4] and 18.8% (inactive) in [9]. The same molecule came in with a nuclei count in assay [2] of 98.8%. Also, the z-score is 1.22 in [3] (setting [10]), -2.25 in assay [3] (setting [11]) and 0.112 in assay [3] (setting [12]). In addition, the fluorescence slope in assay [5] was -0.498 (inactive). Besides, the NADPH fluorescence slope in assay [6] was -3.9e-05 (inactive). Moreover, the slope in assay [7] is 0.00569 (inactive). The molecule was classed as inactive in assay [8].
For the molecule `CC(C)OC(=O)[C@H]1[C@H](c2ccc(Cl)cc2)[C@@](C#N)(C(N)=O)[C@@H]2C=CC(C(N)=O)=CN21`, the cell count in assay [1] was 523. The inhibition in assay [1] was -4.9% (inactive); in [2] it was -24% (inactive); in assay [4] it was 2.46% (inactive); in [9], 6.97% (inactive). In addition, the nuclei count in assay [2] came to 155%. The figures for the z-score in [3] (setting [10]), in assay [3] (setting [11]) and in assay [3] (setting [12]) were 0.333, 0.745 and -0.843, respectively. The fluorescence slope in [5] is -0.335 (inactive). In [6], the NADPH fluorescence slope was 1.2e-05 (inactive). Moreover, in assay [7], the slope was 0.00427 (inactive). Further, the molecule was called inactive in assay [8].
Turning to `O=C(NCCN1CCOCC1)c1cc2n(n1)C(C(F)(F)F)CC(c1ccc(F)cc1)N2` (stereo unspecified), in assay [1], the cell count worked out at 341. Besides, the inhibition was -2.3% (inactive) in [1], -22.1% (inactive) in assay [2], 7.48% (inactive) in assay [4] and -15.3% (inactive) in [9]. Also, the nuclei count in [2] amounted to 104%. In addition, the z-score was -1.73 in assay [3] (setting [10]), 1.46 in assay [3] (setting [11]) and -0.339 in assay [3] (setting [12]). In addition, the fluorescence slope in [5] was -0.529 (inactive). Further, the NADPH fluorescence slope in assay [6] is -9.5e-05 (inactive). In addition, in assay [7], the slope is 0.00574 (inactive). In assay [8], the molecule was called inactive.
As to `c1ccc2c(c1)NC(c1ccncc1)n1c-2nc2ccccc21` (stereo unspecified), the cell count in [1] was determined as 301. The inhibition in assay [1] is 5% (inactive); in assay [2], -118% (inactive); in [4] it was -2.91% (inactive); in assay [9], -2.42% (inactive). Further, the nuclei count in [2] turned out to be 108%. Also, the z-score is -1.27 in assay [3] (setting [10]), 1.48 in assay [3] (setting [11]) and 0.784 in assay [3] (setting [12]). Also, in [5], the fluorescence slope is -0.384 (inactive). The NADPH fluorescence slope in assay [6] was -5.4e-05 (inactive). Further, the slope in [7] was 0.00501 (inactive). Further, the call in assay [8] was inactive.
`COc1ccc(Cn2c(O)cc(=O)[nH]c2=O)cc1`: the cell count in [1] worked out at 518. For the same molecule, the inhibition in assay [1] is -0.7% (inactive); in [2] it was -49.2% (inactive); in [4] it was 11.9% (inactive); in assay [9] it was -11.1% (inactive). The same molecule yielded a nuclei count in assay [2] of 94%. For the same molecule, the z-score in [3] (setting [10]) is -1.59; in [3] (setting [11]), 1.15; in [3] (setting [12]), -0.805. In addition, in assay [5], the fluorescence slope was -0.386 (inactive). In addition, the NADPH fluorescence slope in [6] is 4.3e-06 (inactive). The slope in assay [7] was 0.00581 (inactive). The outcome in assay [8] was inactive.
As for `COc1cccc2c(=O)c(SC(F)(F)C(F)C(F)(F)F)c(C)[nH]c12` (stereo unspecified), the cell count in assay [1] turned out to be 311. The inhibition in [1] was -0.8% (inactive); in assay [2], -14.2% (inactive); in assay [4], -2.91% (inactive); in assay [9] it was -12.2% (inactive). In [2], this molecule showed a nuclei count of 105%. The values for the z-score in [3] (setting [10]), in [3] (setting [11]) and in [3] (setting [12]) were 0.112, 2.52 and -0.995, respectively. In addition, the fluorescence slope in assay [5] is -0.393 (inactive). Moreover, the NADPH fluorescence slope in [6] is -3e-05 (inactive). The slope in assay [7] is 0.00581 (inactive). Also, the result in assay [8] was inactive.
As to `COc1ccc(C(CC(=O)N2CCOCC2)C(C)C)cc1` (stereo unspecified), the cell count in assay [1] stood at 486. For the same molecule, the inhibition in assay [1] was 10.6% (inactive); in assay [2], -31.9% (inactive); in assay [4], -5.26% (inactive); in [9], 19.8% (inactive). Moreover, the nuclei count in [2] was determined as 97.9%. The z-score in assay [3] (setting [10]) is -1.63; in [3] (setting [11]) it was 1.26; in assay [3] (setting [12]), -0.603. The fluorescence slope in [5] is -0.476 (inactive). In addition, the NADPH fluorescence slope in assay [6] was -7e-06 (inactive). Also, the slope in assay [7] is 0.00515 (inactive). Also, in assay [8], the outcome was inactive.
